In ChEMBL document CHEMBL5233208, “Optimization of P2Y12 Antagonist Ethyl 6-(4-((Benzylsulfonyl)carbamoyl)piperidin-1-yl)-5-cyano-2-methylnicotinate (AZD1283) Led to the Discovery of an Oral Antiplatelet Agent with Improved Druglike Properties” (J Med Chem, 2019):
Blank lines part the entries; values can stand above or below the compound they belong to. Active and inactive are the calls of the source. The rule behind the calls is not given here.

Tests used:
Homo sapiens = species: Homo sapiens; test: Antiplatelet activity in human platelet-rich plasma assessed as inhibition of ADP-induced platelet aggregation by aggregometry; format: functional
Summary of the method: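 Human PRP from healthy donors free of aspirin/NSAIDs for at least two weeks, drawn into ACD; PRP spun at 300 g for 10 min, PPP at 2000 g. Compound in 0.5% DMSO preincubated 2 min at 37 °C with stirring (900 rpm). Aggregation induced by 10 μM ADP (final) and followed optically for 5 min.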

Rattus norvegicus = test: Antithrombotic activity in anesthetized Wistar rat model of FeCL3-induced carotid artery thrombosis assessed as reduction in thrombus weight at 10 mg/kg, po administered as single dose measured at 1.5 hrs post dose; format: functional, organism-based
Summary of the method: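 Compounds in 0.5% CMC-Na given to Wistar rats as a single oral gavage dose (10 mL/kg). Rats anesthetized with 2% pentobarbital i.p. at 50 mg/kg and kept on a heating pad. At 1.5 h post-dose, filter paper soaked in 20% FeCl3 applied to the isolated left carotid artery for 10 min; thrombus weight recorded. Mean ± SEM, n = 10.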

[1] = Metabolic stability in rat liver microsomes assessed as half life at […] measured up to 60 mins in presence of NADPH regeneration system by LC-MS/MS analysis; format: ADME, Microsome
[2] = Metabolic stability in dog liver microsomes assessed as half life at […] measured up to 60 mins in presence of NADPH regeneration system by LC-MS/MS analysis; format: ADME, Canis lupus familiaris, Microsome
[3] = Metabolic stability in human liver microsomes assessed as half life at […] measured up to 60 mins in presence of NADPH regeneration system by LC-MS/MS analysis; format: ADME, Microsome
[4] = Cmax in Sprague-Dawley rat at 5 mg/kg,po measured up to 24 hrs by LC-MS/MS analysis; format: ADME, organism-based; parameters: time < 24 hrs, dose 5 mg/kg, route po; conditions: in vivo
[5] = Half life in Sprague-Dawley rat at 5 mg/kg,po measured up to 24 hrs by LC-MS/MS analysis; format: ADME, organism-based; conditions: in vivo
[6] = Tmax in Sprague-Dawley rat at 5 mg/kg,po measured up to 24 hrs by LC-MS/MS analysis; format: ADME, organism-based; conditions: in vivo
[7] = AUC (0 to infinity) in Sprague-Dawley rat at 5 mg/kg,po measured up to 24 hrs by LC-MS/MS analysis; format: ADME, organism-based; parameters: time < 24 hrs, dose 5 mg/kg, route po; conditions: in vivo
[8] = MRT in Sprague-Dawley rat at 5 mg/kg,po measured up to 24 hrs by LC-MS/MS analysis; format: ADME, organism-based; conditions: in vivo
Cytochrome P450 1A2 = biological target: T1, Cytochrome P450 1A2 (Homo sapiens, UniProt P05177); test: Inhibition of CYP1A2 in human liver microsomes using phenacetin as substrate preincubated for 10 mins followed by NADPH addition and measured after 15 mins by LC-MS/MS analysis
T1 sequence (P05177 whole entry): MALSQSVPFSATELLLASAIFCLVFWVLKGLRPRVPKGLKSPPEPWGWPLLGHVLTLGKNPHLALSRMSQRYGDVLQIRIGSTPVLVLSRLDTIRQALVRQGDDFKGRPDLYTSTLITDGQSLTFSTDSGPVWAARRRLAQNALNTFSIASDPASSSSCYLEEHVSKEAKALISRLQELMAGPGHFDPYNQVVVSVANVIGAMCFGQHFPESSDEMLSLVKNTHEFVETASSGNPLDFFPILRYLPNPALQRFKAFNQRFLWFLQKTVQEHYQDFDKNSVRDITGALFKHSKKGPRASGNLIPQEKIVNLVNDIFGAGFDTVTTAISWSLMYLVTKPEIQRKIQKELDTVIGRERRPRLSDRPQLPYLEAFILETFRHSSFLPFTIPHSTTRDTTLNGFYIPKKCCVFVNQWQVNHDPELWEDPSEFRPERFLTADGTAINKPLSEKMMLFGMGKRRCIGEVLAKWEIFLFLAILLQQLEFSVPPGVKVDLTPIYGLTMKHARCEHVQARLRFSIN

Cytochrome P450 2C9 = Cytochrome P450 2C9 (Homo sapiens, UniProt P11712); test: Inhibition of CYP2C9 in human liver microsomes using tolbutamide as substrate preincubated for 10 mins followed by NADPH addition and measured after 15 mins by LC-MS/MS analysis
Chain of Cytochrome P450 2C9 (P11712 whole entry): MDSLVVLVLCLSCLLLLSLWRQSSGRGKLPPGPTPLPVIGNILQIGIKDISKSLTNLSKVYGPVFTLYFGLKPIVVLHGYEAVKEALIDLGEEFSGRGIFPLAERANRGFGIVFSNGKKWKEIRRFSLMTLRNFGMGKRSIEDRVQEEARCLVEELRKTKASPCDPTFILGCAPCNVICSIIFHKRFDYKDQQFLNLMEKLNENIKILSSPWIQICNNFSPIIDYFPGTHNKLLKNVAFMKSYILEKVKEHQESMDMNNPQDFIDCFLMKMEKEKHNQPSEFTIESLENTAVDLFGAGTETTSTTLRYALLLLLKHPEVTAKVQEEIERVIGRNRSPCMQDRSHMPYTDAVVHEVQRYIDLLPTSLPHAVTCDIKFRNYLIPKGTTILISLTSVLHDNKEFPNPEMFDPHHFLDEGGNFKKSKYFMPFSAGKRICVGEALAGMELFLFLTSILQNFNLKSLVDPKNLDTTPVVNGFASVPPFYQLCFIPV

Cytochrome P450 2C19 = Cytochrome P450 2C19 (Homo sapiens, UniProt P33261); test: Inhibition of CYP2C19 in human liver microsomes using S-mephenytoin as substrate preincubated for 10 mins followed by NADPH addition and measured after 15 mins by LC-MS/MS analysis
Chain of Cytochrome P450 2C19 (P33261 whole entry): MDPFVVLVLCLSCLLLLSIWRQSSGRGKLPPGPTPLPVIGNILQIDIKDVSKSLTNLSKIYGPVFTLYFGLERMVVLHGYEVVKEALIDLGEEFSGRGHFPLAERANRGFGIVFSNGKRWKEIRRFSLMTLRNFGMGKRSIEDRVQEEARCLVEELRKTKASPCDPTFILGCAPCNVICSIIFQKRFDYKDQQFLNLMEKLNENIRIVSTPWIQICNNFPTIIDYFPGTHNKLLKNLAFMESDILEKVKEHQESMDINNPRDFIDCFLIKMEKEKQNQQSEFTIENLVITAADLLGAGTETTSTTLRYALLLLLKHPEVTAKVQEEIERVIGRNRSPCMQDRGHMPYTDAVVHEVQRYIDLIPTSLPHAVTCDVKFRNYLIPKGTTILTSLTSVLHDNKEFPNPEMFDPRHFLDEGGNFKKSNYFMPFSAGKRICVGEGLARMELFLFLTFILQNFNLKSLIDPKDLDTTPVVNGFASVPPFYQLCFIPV

Cytochrome P450 2D6 = Cytochrome P450 2D6 (Homo sapiens, UniProt P10635); test: Inhibition of CYP2D6 in human liver microsomes using dextromethorphan as substrate preincubated for 10 mins followed by NADPH addition and measured after 15 mins by LC-MS/MS analysis
Chain of Cytochrome P450 2D6 (P10635 whole entry): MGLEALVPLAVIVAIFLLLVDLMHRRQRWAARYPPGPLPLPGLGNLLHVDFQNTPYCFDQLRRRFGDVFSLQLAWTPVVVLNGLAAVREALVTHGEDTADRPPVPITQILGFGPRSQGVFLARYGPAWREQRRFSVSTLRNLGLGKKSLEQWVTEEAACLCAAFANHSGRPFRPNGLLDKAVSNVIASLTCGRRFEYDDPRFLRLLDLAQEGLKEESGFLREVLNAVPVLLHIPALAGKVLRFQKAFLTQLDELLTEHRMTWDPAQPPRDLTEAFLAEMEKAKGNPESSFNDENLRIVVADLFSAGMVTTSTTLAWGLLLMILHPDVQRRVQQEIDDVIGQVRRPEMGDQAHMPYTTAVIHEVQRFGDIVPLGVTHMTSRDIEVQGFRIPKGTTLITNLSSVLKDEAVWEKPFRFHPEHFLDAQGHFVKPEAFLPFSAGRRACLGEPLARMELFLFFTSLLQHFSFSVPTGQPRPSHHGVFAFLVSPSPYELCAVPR

Cytochrome P450 3A4 [9] = biological target: T2, Cytochrome P450 3A4 (Homo sapiens, UniProt P08684); test: Inhibition of CYP3A4 in human liver microsomes using Midazolam as substrate preincubated for 10 mins followed by NADPH addition and measured after 15 mins by LC-MS/MS analysis
T2 sequence (P08684 whole entry): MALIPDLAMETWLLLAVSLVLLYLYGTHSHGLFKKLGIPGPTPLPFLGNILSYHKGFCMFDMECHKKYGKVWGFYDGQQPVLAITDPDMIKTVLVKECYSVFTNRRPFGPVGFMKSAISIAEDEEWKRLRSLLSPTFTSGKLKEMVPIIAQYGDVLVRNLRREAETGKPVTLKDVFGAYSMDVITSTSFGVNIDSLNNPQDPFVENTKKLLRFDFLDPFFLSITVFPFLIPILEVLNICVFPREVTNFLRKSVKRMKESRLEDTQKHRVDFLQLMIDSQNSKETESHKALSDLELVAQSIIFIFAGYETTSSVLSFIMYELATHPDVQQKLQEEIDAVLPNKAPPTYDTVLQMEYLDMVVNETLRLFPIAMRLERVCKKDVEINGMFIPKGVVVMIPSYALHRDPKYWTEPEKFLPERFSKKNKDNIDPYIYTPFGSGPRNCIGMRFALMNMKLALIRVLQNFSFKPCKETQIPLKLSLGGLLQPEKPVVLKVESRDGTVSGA

Cytochrome P450 3A4 [10] = biological target: T2, Cytochrome P450 3A4; test: Inhibition of CYP3A4 in human liver microsomes using testosterone as substrate preincubated for 10 mins followed by NADPH addition and measured after 15 mins by LC-MS/MS analysis
[11] = Metabolic stability in rat liver microsomes assessed as intrinsic clearance at 0.1 µM measured up to 60 mins in presence of NADPH regeneration system by LC-MS/MS analysis; conditions: 1 h
[12] = Metabolic stability in dog liver microsomes assessed as intrinsic clearance at 0.1 µM measured up to 60 mins in presence of NADPH regeneration system by LC-MS/MS analysis; conditions: 1 h
[13] = Metabolic stability in human liver microsomes assessed as intrinsic clearance at 0.1 µM measured up to 60 mins in presence of NADPH regeneration system by LC-MS/MS analysis; conditions: 1 h

IC50 (Homo sapiens): > 300 µM
Compound: CC1OC(=O)c2cc(C#N)c(N3CCC(C(=O)NS(=O)(=O)Cc4ccccc4)CC3)nc21 (stereo not given)

IC50 (Homo sapiens): 9.95 µM
Compound: CC(c1ccccc1)S(=O)(=O)NC(=O)C1(F)CCN(c2nc3c(cc2C#N)C(=O)OC3)CC1 (stereo not given)

IC50 (Homo sapiens): 8.76 µM
Compound: CC1(C(=O)NS(=O)(=O)Cc2ccc(F)cc2F)CCN(c2nc3c(cc2C#N)C(=O)OC3)CC1

IC50 (Homo sapiens): 4.28 µM
Compound: Cc1ccc(CS(=O)(=O)NC(=O)C2CCN(c3nc4c(cc3C#N)C(=O)OC4)CC2)cc1

IC50 (Homo sapiens): > 300 µM
Compound: CC1OC(=O)c2cc(C#N)c(N3CC(C(=O)NS(=O)(=O)Cc4ccccc4)C3)nc21 (stereo not given)

IC50 (Homo sapiens): 4.16 µM
Compound: CC(c1ccccc1)S(=O)(=O)NC(=O)C1CCN(c2nc3c(cc2C#N)C(=O)OC3)CC1 (stereo not given)

IC50 (Homo sapiens): 35.4 µM
Compound: CC1(C(=O)NS(=O)(=O)Cc2ccc(F)cc2)CCN(c2nc3c(cc2C#N)C(=O)OC3)CC1

The remaining lines, values behind:

Compound: N#Cc1cc2c(nc1N1CCC(C(=O)NS(=O)(=O)Cc3ccc(C(F)(F)F)cc3)CC1)COC2=O
IC50 (Homo sapiens): 15.9 µM

Compound: CC1(C(=O)NS(=O)(=O)c2ccc(Cl)s2)CCN(c2nc3c(cc2C#N)C(=O)OC3)CC1
Activity (Rattus norvegicus): Active
IC50 (Homo sapiens): 1.64 µM
half-life [1]: 1.27 h
half-life [2]: 3.34 h
half-life [3]: 3.4 h
Cmax [4]: 479 ng/mL
half-life [5]: 1.26 h
Tmax [6]: 0.25 h
AUC(0-inf) [7]: 1060 ng·h/mL
MRT [8]: 1.98 h
IC50 (Cytochrome P450 1A2): > 50 µM
IC50 (Cytochrome P450 2C9): > 50 µM
IC50 (Cytochrome P450 2C19): 7.75 µM
IC50 (Cytochrome P450 2D6): > 50 µM
IC50 (Cytochrome P450 3A4 [9]): > 50 µM
IC50 (Cytochrome P450 3A4 [10]): > 50 µM
intrinsic clearance [11]: 27.6 mL/min/g
intrinsic clearance [12]: 10.5 mL/min/g
intrinsic clearance [13]: 10.3 mL/min/g

Compound: N#Cc1cc2c(nc1N1CCC(C(=O)NS(=O)(=O)Cc3ccccc3)CC1)CCC(Cl)C2=O (stereo not given)
IC50 (Homo sapiens): > 300 µM

Compound: N#Cc1cc2c(nc1N1CCC(C(=O)NS(=O)(=O)Cc3ccccc3F)CC1)COC2=O
IC50 (Homo sapiens): 23.7 µM

Compound: N#Cc1cc2c(nc1N1CCC(C(=O)NS(=O)(=O)c3ccc(Cl)s3)CC1)COC2=O
IC50 (Homo sapiens): 4.47 µM
half-life [1]: 2.53 h
half-life [2]: 2.85 h
half-life [3]: 1.32 h
Cmax [4]: 225 ng/mL
half-life [5]: 2.4 h
Tmax [6]: 0.25 h
AUC(0-inf) [7]: 417 ng·h/mL
MRT [8]: 2.31 h
IC50 (Cytochrome P450 1A2): > 50 µM
IC50 (Cytochrome P450 2C9): > 50 µM
IC50 (Cytochrome P450 2C19): 28.5 µM
IC50 (Cytochrome P450 2D6): > 50 µM
IC50 (Cytochrome P450 3A4 [9]): > 50 µM
IC50 (Cytochrome P450 3A4 [10]): > 50 µM
intrinsic clearance [11]: 13.8 mL/min/g
intrinsic clearance [12]: 12.3 mL/min/g
intrinsic clearance [13]: 26.6 mL/min/g

Compound: N#Cc1cc2c(nc1N1CCC(F)(C(=O)NS(=O)(=O)Cc3ccccc3)CC1)COC2=O
IC50 (Homo sapiens): 1.21 µM
Cmax [4]: 149 ng/mL
half-life [5]: 2.52 h
Tmax [6]: 0.25 h
AUC(0-inf) [7]: 291 ng·h/mL
MRT [8]: 3.83 h

Compound: CC1(C(=O)NS(=O)(=O)Cc2ccc(Cl)cc2)CCN(c2nc3c(cc2C#N)C(=O)OC3)CC1
IC50 (Homo sapiens): 3.01 µM
Cmax [4]: 877 ng/mL
half-life [5]: 1.9 h
Tmax [6]: 0.25 h
AUC(0-inf) [7]: 1350 ng·h/mL
MRT [8]: 2.58 h

Compound: N#Cc1cc2c(nc1N1CCC(C(=O)NS(=O)(=O)Cc3ccccc3)CC1)COC2=O
Activity (Rattus norvegicus): Active
IC50 (Homo sapiens): 2.35 µM
half-life [1]: 2.42 h
half-life [2]: 1.93 h
half-life [3]: 1.35 h
Cmax [4]: 271 ng/mL
half-life [5]: 1.7 h
Tmax [6]: 0.25 h
AUC(0-inf) [7]: 384 ng·h/mL
MRT [8]: 1.91 h
intrinsic clearance [11]: 14.5 mL/min/g
intrinsic clearance [12]: 18.2 mL/min/g
intrinsic clearance [13]: 25.8 mL/min/g

Compound: N#Cc1cc2c(nc1N1CCC(C(=O)NS(=O)(=O)Cc3ccccc3)CC1)CCOC2=O
IC50 (Homo sapiens): > 300 µM

Compound: N#Cc1cc2c(nc1N1CCC(C(=O)NS(=O)(=O)Cc3ccccc3)C1)COC2=O (stereo not given)
IC50 (Homo sapiens): > 300 µM

Compound: CN1Cc2nc(N3CCC(C(=O)NS(=O)(=O)Cc4ccccc4)CC3)c(C#N)cc2C1=O
IC50 (Homo sapiens): > 300 µM
